aDG glyco up = increases alpha dystroglycan glycosylation | activation, % at 10 µM | Pro5-aDG cells, alpha-DG glycosylation AlphaScreen (IIH6); 0% Pro5, 100% B10-LARGE cell signal | actives 0.22% (n = 360,000);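 active = activation of at least 8% versus controls, or a plate z-score of at least 8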;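 also: Pro5 are CHO cells carrying HIG-tagged alpha-DG that lacks glycosylation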
N-glyco inh = N-linked glycosylation inhibition; D54 ERlucT glycosylation luciferase reporter, 24 h; percent of 100 nM tunicamycin response; reporter increase, % at 12.5 µM; actives 0.23% (n = 360,000); AID 588692;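 active = mean luciferase reporter signal, scaled so untreated is 0 and the glycosylation-blocking control 100, at or above a set limit in every replicate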;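 also: luciferase carries N-glycosylation sites so blocking glycosylation raises the light; 0% = median of neutral control wells and 100% = median of 100 nM tunicamycin wells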
UCH37 DUB inh = human UCH37 deubiquitinating enzyme inhibition; Q9Y5K5; purified proteasome/UCH37, Ub-AMC cleavage fluorescence; inhibition, % (concentration not given with the values); actives 0.33% (n = 330,000);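 active = mean inhibition over replicate wells above about 20%, limit read from the data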;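 also: 0% = compound-free wells with enzyme and 100% = wells lacking proteasome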
Target sequence (Q9Y5K5 whole entry, looked up): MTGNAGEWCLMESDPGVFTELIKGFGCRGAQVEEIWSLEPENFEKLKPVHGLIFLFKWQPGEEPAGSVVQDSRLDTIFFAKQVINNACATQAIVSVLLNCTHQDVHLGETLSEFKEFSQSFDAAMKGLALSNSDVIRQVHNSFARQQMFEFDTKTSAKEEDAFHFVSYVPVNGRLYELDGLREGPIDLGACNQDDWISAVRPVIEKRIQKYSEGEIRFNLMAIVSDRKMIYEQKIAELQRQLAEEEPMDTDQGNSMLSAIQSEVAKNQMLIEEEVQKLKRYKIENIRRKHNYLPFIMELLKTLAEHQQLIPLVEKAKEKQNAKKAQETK
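Material: human UCH37 enzyme supplied as purified proteasome complex / Amount: 0.15 nM proteasome as dispensed / Buffer or medium: pH 7.4 Tris-HCl (50 mM) with ovalbumin, ATP-MgCl2, DTT / Times: preincubation 30 min, reaction 25 min, room temperature / Technique: AMC fluorescence from Ub-AMC cleavage, excitation 355 nm, emission 460 nm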
Vif inh = blocks HIV Vif function | actives 0.35% (n = 340,000) | HEK293T cells, Vif self-association by quenched fluorescence, imaging, 24 h | inhibition, % at 7.49 µM | AID 602346; in the data active = inhibition above about 50%, passing the limit was not always enough
MsrA inhibitor = bovine MsrA inhibition | purified bovine MsrA, absorbance read-out | inhibition, % at 15.5 µM | actives 0.75% (n = 360,000); in the data active = inhibition above about 4.5%;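 also: 0% = vehicle wells with enzyme and 100% = reference inhibitor wells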
MsrA act = bovine methionine sulfoxide reductase A activation; purified bovine MsrA, absorbance read-out; activation, % at 10.6 µM; actives 0.3% (n = 360,000); in the data active = activation above about 7.5%;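 also: 0% = vehicle and 100% = reference activator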
Numbers without * were called inactive; i = inactive; ? = inconclusive; · = no result given; ! = repeats disagree. Compounds with a hit are over-represented: about 1.9% of the library has one in this group of screens.

SMILES	aDG glyco up	N-glyco inh	UCH37 DUB inh	Vif inh	MsrA inhibitor	MsrA act
CCOC(=O)C(NC(=O)c1ccccc1)=C1C=C(C)OC(C)=C1	0	1	3	20	3	-6
CN(C)c1ccc(C=NNC(=O)c2cccc(C(=O)NN=Cc3ccc(N(C)C)cc3)n2)cc1	·	·	10	·	·	·
CCC(C)c1ccccc1OCCCCN1CCCC1 (stereo unspecified)	1	1	31*	-5	0	-3
COc1ccc2c(CCNC(=O)c3ccc([N+](=O)[O-])cc3)c[nH]c2c1	0	-2	27*	-2	-1	-4
CC(C)(C)OC(=O)n1cc(C=NNC(=O)c2ccco2)c2ccccc21	·	·	2	·	·	·
COc1ccc(-c2cc(-c3nc4ccccn4c3NCc3ccccc3)ccc2OC)cc1	0	-15	·	77*	3	-3
COc1ccc(/C=C2\CN(Cc3ccccc3)C/C(=C\c3ccc(OC)c(O)c3)C2=O)cc1O	0	-20	·	59*	0	0
Cn1nnnc1Sc1ncnc2scc(-c3ccc(Cl)cc3)c12	0	-13	·	149*	0	-1
O=C(O)c1ccccc1OC(C(=O)Nc1cc(Cl)cc(Cl)c1)c1ccccc1 (stereo unspecified)	0	29*	2	5	1	-2
Fc1ccccc1/C=N/n1c(C2CCCCC2)n[nH]c1=S	0	0	·	10	2	2
CCOC(=O)C1CCN(S(=O)(=O)c2cccc(-c3cn4cc(C)ccc4n3)c2)CC1	0	-1	-1	64*	1	3
O=[N+]([O-])c1ccc(C=NNc2nc(N3CCCCC3)nc(N3CCCCC3)n2)cc1	·	·	2	·	·	·
CN1CCc2c(sc(N=Cc3cccs3)c2C(N)=O)C1	·	·	-28	·	·	·
Cc1ccc2nc(-c3ccc(NC(=O)COCC(=O)O)cc3)sc2c1	0	-2	-204	12	4.5*	-5
Cc1cc(C)cc(C(=O)OCC(=O)Nc2ncccn2)c1	0	2	-7	56*	1	-1
O=C(O)c1cccc2c1C(=O)c1ccccc1C2=O	0	2	4	1	1	-3
Cc1nn(-c2ccccc2)c(N2CCCC2)c1C=NNC(=O)c1cc(-c2cccs2)nc2ccccc12	·	·	-7	·	·	·
COc1ccc(/C=N/NC(=O)c2ccc(NC(=O)c3cccc([N+](=O)[O-])c3)cc2)c(C(=O)O)c1OC	0	0	·	34	4.6*	-14
S=c1[nH]nc(-c2cc(-c3ccccc3)n[nH]2)n1/N=C/C(Br)=C/c1ccccc1	0	32*	·	20	3	-14
COc1ccc(-c2cc(C(F)(F)F)n3nc(C(=O)NCc4ccco4)c(Cl)c3n2)cc1	0	0	-26	157*	0	-4
COc1cc(OC)cc(C(=O)NC(C(=O)Nc2ccc3nc(C)sc3c2)C(C)C)c1 (stereo unspecified)	0	4	1	3	1	-2
Cc1nn(CCCC(=O)Nc2sc3c(c2C#N)CCC3)c(C)c1[N+](=O)[O-]	0	1	8	-3	25*	-1
COc1cc2c(cc1OC)-c1cc(Nc3ccccc3C)nc(=O)n1CC2	0	2	2	-1	3	-2
O=C(COC(=O)c1ccc(Cl)c(S(=O)(=O)NCc2ccccc2)c1)NC1CC1	0	0	0	77*	-1	-2
CCOC(=O)c1cnn(-c2ccccc2)c1NC(=O)c1ccccc1C	0	2	-1	54*	0	-6
SMILES	aDG glyco up	N-glyco inh	UCH37 DUB inh	Vif inh	MsrA inhibitor	MsrA act
S=C(Nc1ccccc1)N1CCn2c(nc3ccccc32)C1	1	-2	0	58*	-1	-3
COc1ccc(S(=O)(=O)/N=C2/NC(=O)/C(=C\c3cc(OC)c(OC)cc3[N+](=O)[O-])S2)cc1	0	2	9	-13	1	-3
COCCNC(=O)NC1(C(F)(F)F)Oc2ccc(Cl)cc2O1 (stereo unspecified)	0	-5	4	19	2	-1
CC(=NO)c1ccc2c(c1)CC(C)O2 (stereo unspecified)	·	·	4	·	·	·
COc1ccc(-c2cc(C(F)(F)F)nc(S(=O)(=O)CCCC(=O)Nc3cc(C)on3)n2)cc1OC	0	-10	-89	89*	2	-3
Cc1cc(=O)oc2cc(OCC(=O)NCC3CCC(C(=O)O)CC3)ccc12 (stereo unspecified)	0	1	-7	14	1	-1
O=C(CN1CCOCC1)Nc1cccc(Br)c1	0	1	0	-2	-1	-3
COC(=O)N/N=C/c1ccc(-c2cc(Cl)cc(Cl)c2)o1	0	3	·	-3	4	-8
COc1ccc(Br)cc1C=NNC(=O)CN1CCN(Cc2ccccc2)CC1	·	·	2	·	·	·
N#CC(=NO)c1nc2ccccc2[nH]1	·	·	-2	·	·	·
COc1ccc(C2/C(=C(\O)c3ccc4c(c3)OCCO4)C(=O)C(=O)N2CCCn2ccnc2)cc1 (stereo unspecified)	0	2	13	-4	2	-3
CCn1cc(C=NNS(=O)(=O)c2ccc(OC)cc2)c(C)n1	·	·	2	·	·	·
COc1ccc(CN(C)c2ncnc3sccc23)c(OC)c1OC	0	30*	-2	9	1	0
CCn1c(SCc2ccc(C(=O)Nc3nccs3)cc2)nnc1-c1ccc(N)cc1	0	-3	7	54*	0	3
Cn1cnc([N+](=O)[O-])c1S(=O)(=O)c1cccc(Cl)c1	-1	?	6	-3	-1	-4
O=C(OCn1ncc(Cl)c(Cl)c1=O)c1ccc(C(F)(F)F)cc1	0	31*	2	-2	1	-2
CCc1cccc(CC)c1NC(=O)c1ccc(-n2cncn2)nc1	1	2	0	5	0	-9
CCC(Oc1ccc(C)c(C)c1)C(=O)N1CCCN(C)CC1 (stereo unspecified)	0	-2	2	1	0	-1
Clc1ccc(-n2nnnc2Sc2ncnc3sccc23)cc1	0	-2	3	184*	-1	-6
O=C(NN=Cc1cccs1)c1cc(-c2cccc3ccccc23)n[nH]1	·	·	4	·	·	·
COc1cc(C=NNc2nc3ccccc3o2)cc(OC)c1OC	·	·	0	·	·	·
Cc1csc(NC(=O)/C=C/c2ccc3c(c2)OCO3)n1	0	-12	-12	-12	4.6*	-9
Cc1cc(NC(=O)CSc2nc3c(sc4ccccc43)c(=O)n2CCCN2CCOCC2)n[nH]1	0	12	-13	94*	2	-2
C=CCNC(=O)CC(=O)NN=Cc1ccccc1F	·	·	7	·	·	·
Cc1ccc(C)c(S(=O)(=O)Nc2ccc(O)c3ccccc23)c1	4.3*	9	3	-2	-1	0
COc1ccc(CCNC(=O)CCN2C(=O)COc3ccccc32)cc1OC	0	2	0	126*	0	-5
COc1cc(C(=O)NC2CCN(C)CC2)ccc1Nc1ncc2c(n1)N(CCc1ccccc1)CCC(=O)N2C	-1	62*	·	8	0	-3
c1nc(SSc2ncnc3nc[nH]c23)c2[nH]cnc2n1	0	106*	·	15	2	4
O=C(COc1ccc(Cl)cc1Cl)NN=Cc1ccc(OC2OC(CO)C(O)C(O)C2O)cc1 (stereo unspecified)	·	·	1	·	·	·
